# Source: ChEMBL document CHEMBL1671716, “Antimicrobial susceptibility patterns for recent clinical isolates of anaerobic bacteria in South Korea” (2010)
# Legend:
# Bacteroides caccae [1] = test: Antimicrobial activity against Bacteroides caccae after 48 hrs by agar dilution method; format: functional
# In short: (§1)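 MICs on clinical anaerobe isolates by the CLSI agar dilution method. Inoculum of 10^5 CFU applied with a Steers replicator. Plates incubated 48 h at 37°C in an anaerobic chamber.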
# [2] = test system: Parabacteroides distasonis; test: Antimicrobial activity against Bacteroides distasonis after 48 hrs by agar dilution method; format: functional; in short: as §1
# Bacteroides ovatus [3] = test: Antimicrobial activity against Bacteroides ovatus after 48 hrs by agar dilution method; format: functional; in short: as §1
# Bacteroides fragilis = test: Antimicrobial activity against Bacteroides fragilis assessed as percent resistant isolates after 48 hrs by agar dilution method; format: functional
# In short: (§2)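 CLSI agar dilution on recent Korean clinical anaerobe isolates. Inoculum 10^5 CFU per spot by replicator. Plates incubated in an anaerobic chamber at 37°C for 48 h. For piperacillin plus tazobactam, tazobactam was held constant at 4 μg/ml. Resistance and susceptibility rates derived from MICs.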
# [4] = test system: Bacteroides thetaiotaomicron; test: Antimicrobial activity against Bacteroides thetaiotaomicron assessed as percent susceptible isolates after 48 hrs by agar dilution method; format: functional
# [5] = test system: Bacteroides thetaiotaomicron; test: Antimicrobial activity against Bacteroides thetaiotaomicron assessed as percent resistant isolates after 48 hrs by agar dilution method; format: functional; in short: as §2
# Bacteroides caccae [6] = test: Antimicrobial activity against Bacteroides caccae assessed as percent susceptible isolates after 48 hrs by agar dilution method; format: functional
# Phocaeicola vulgatus = test: Antimicrobial activity against Bacteroides vulgatus assessed as percent susceptible isolates after 48 hrs by agar dilution method; format: functional
# Bacteroides ovatus [7] = test: Antimicrobial activity against Bacteroides ovatus assessed as percent resistant isolates after 48 hrs by agar dilution method; format: functional; in short: as §2
# Prevotella intermedia [8] = test: Antimicrobial activity against Prevotella intermedia after 48 hrs by agar dilution method; format: functional
# In short: (§3)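 CLSI agar dilution (M11-A7); inoculum 10^5 CFU applied by replicator; plates incubated anaerobically 48 h at 37°C. For piperacillin-tazobactam, tazobactam held constant at 4 μg/ml.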
# Prevotella buccae [9] = test: Antimicrobial activity against Prevotella buccae after 48 hrs by agar dilution method; format: functional; details: Segatella buccae; in short: as §3
# Prevotella intermedia [10] = test: Antimicrobial activity against Prevotella intermedia assessed as percent susceptible isolates after 48 hrs by agar dilution method; format: functional; in short: as §3
# Prevotella bivia = test: Antimicrobial activity against Prevotella bivia assessed as percent susceptible isolates after 48 hrs by agar dilution method; format: functional; in short: as §3
# Prevotella buccae [11] = test: Antimicrobial activity against Prevotella buccae assessed as percent susceptible isolates after 48 hrs by agar dilution method; format: functional, Segatella buccae; in short: as §3
# Hoylesella oralis = test: Antimicrobial activity against Prevotella oralis assessed as percent susceptible isolates after 48 hrs by agar dilution method; format: functional
# In short: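 CLSI agar dilution MIC testing of clinical isolates. 10^5 CFU spotted by replicator, plates incubated 48 h at 37°C in an anaerobic chamber. Susceptibility rates derived from the MICs.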
# Fusobacterium varium = test: Antimicrobial activity against Fusobacterium varium after 48 hrs by agar dilution method; format: functional; in short: as §3
# [12] = test system: Peptostreptococcus anaerobius; test: Antimicrobial activity against Peptostreptococcus anaerobius after 48 hrs by agar dilution method; format: functional; in short: as §3
# Parvimonas micra [13] = test: Antimicrobial activity against Peptostreptococcus micros after 48 hrs by agar dilution method; format: functional; in short: as §3
# [14] = test system: Peptostreptococcus anaerobius; test: Antimicrobial activity against Peptostreptococcus anaerobius assessed as percent susceptible isolates after 48 hrs by agar dilution method; format: functional; in short: as §2
# Parvimonas micra [15] = test: Antimicrobial activity against Peptostreptococcus micros assessed as percent susceptible isolates after 48 hrs by agar dilution method; format: functional; in short: as §2
# Anaerococcus prevotii [16] = test: Antimicrobial activity against Anaerococcus prevotii after 48 hrs by agar dilution method; format: functional; in short: as §1
# Anaerococcus prevotii [17] = test: Antimicrobial activity against Anaerococcus prevotii assessed as percent resistant isolates after 48 hrs by agar dilution method; format: functional; in short: as §2
# [18] = test system: Peptoniphilus asaccharolyticus; test: Antimicrobial activity against Peptoniphilus asaccharolyticus after 48 hrs by agar dilution method; format: functional; in short: as §3
# Finegoldia magna = test: Antimicrobial activity against Finegoldia magna after 48 hrs by agar dilution method; format: functional; in short: as §3
# Clostridium perfringens [19] = test: Antimicrobial activity against Clostridium perfringens after 48 hrs by agar dilution method; format: functional
# Clostridium perfringens [20] = test: Antimicrobial activity against Clostridium perfringens assessed as percent susceptible isolates after 48 hrs by agar dilution method; format: functional
# Clostridioides difficile [21] = test: Antimicrobial activity against Clostridium difficile after 48 hrs by agar dilution method; format: functional
# Clostridioides difficile [22] = test: Antimicrobial activity against Clostridium difficile assessed as percent resistant isolates after 48 hrs by agar dilution method; format: functional
# Schaalia odontolytica = test: Antimicrobial activity against Actinomyces odontolyticus assessed as percent resistant isolates after 48 hrs by agar dilution method; format: functional; in short: as §2
# Actinomyces israelii [23] = test: Antimicrobial activity against Actinomyces israelii after 48 hrs by agar dilution method; format: functional; in short: as §1
# Actinomyces israelii [24] = test: Antimicrobial activity against Actinomyces israelii assessed as percent susceptible isolates after 48 hrs by agar dilution method; format: functional
# Actinomyces israelii [25] = test: Antimicrobial activity against Actinomyces israelii assessed as percent resistant isolates after 48 hrs by agar dilution method; format: functional; in short: as §2
# Schaalia meyeri [26] = test: Antimicrobial activity against Actinomyces meyeri assessed as percent susceptible isolates after 48 hrs by agar dilution method; format: functional
# Schaalia meyeri [27] = test: Antimicrobial activity against Actinomyces meyeri assessed as percent resistant isolates after 48 hrs by agar dilution method; format: functional; in short: as §2
# Actinomyces naeslundii = test: Antimicrobial activity against Actinomyces naeslundii assessed as percent susceptible isolates after 48 hrs by agar dilution method; format: functional
# [28] = test system: Bifidobacterium adolescentis; test: Antimicrobial activity against Bifidobacterium adolescentis assessed as percent susceptible isolates after 48 hrs by agar dilution method; format: functional
# [29] = test system: Bifidobacterium adolescentis; test: Antimicrobial activity against Bifidobacterium adolescentis assessed as percent resistant isolates after 48 hrs by agar dilution method; format: functional; in short: as §2
# Bifidobacterium sp. [30] = test: Antimicrobial activity against Bifidobacterium sp. after 48 hrs by agar dilution method; format: functional; in short: as §1
# Bifidobacterium sp. [31] = test: Antimicrobial activity against Bifidobacterium sp. assessed as percent susceptible isolates after 48 hrs by agar dilution method; format: functional; in short: as §3
# Bifidobacterium sp. [32] = test: Antimicrobial activity against Bifidobacterium sp. assessed as percent resistant isolates after 48 hrs by agar dilution method; format: functional; in short: as §2
# Eggerthella lenta [33] = test: Antimicrobial activity against Eubacterium lentum after 48 hrs by agar dilution method; format: functional; in short: as §3
# Eggerthella lenta [34] = test: Antimicrobial activity against Eubacterium lentum assessed as percent susceptible isolates after 48 hrs by agar dilution method; format: functional; in short: as §3
# Eubacterium sp. [35] = test: Antimicrobial activity against Eubacterium sp. after 48 hrs by agar dilution method; format: functional; in short: as §3
# Eubacterium sp. [36] = test: Antimicrobial activity against Eubacterium sp. assessed as percent resistant isolates after 48 hrs by agar dilution method; format: functional; in short: as §2
smiles,measurement,setting,value
CCC[C@@H]1C[C@@H](C(=O)N[C@@H]([C@H]2O[C@H](SC)[C@H](O)[C@@H](O)[C@H]2O)[C@H](C)Cl)N(C)C1 [CLINDAMYCIN],MIC50,Bacteroides caccae [1],> 128 µg/mL
same,MIC90,Bacteroides caccae [1],> 128 µg/mL
same,MIC50,[2],> 128 µg/mL
same,MIC90,[2],> 128 µg/mL
same,MIC50,Bacteroides ovatus [3],> 128 µg/mL
same,MIC90,Bacteroides ovatus [3],> 128 µg/mL
same,Activity,Bacteroides fragilis,33%
same,Activity,[4],16%
same,Activity,[5],68%
same,Activity,Bacteroides caccae [6],16%
same,Activity,Phocaeicola vulgatus,16%
same,Activity,Bacteroides ovatus [7],68%
same,MIC50,Prevotella intermedia [8],≤ 0.06 µg/mL
same,MIC90,Prevotella intermedia [8],≤ 0.06 µg/mL
same,MIC50,Prevotella buccae [9],≤ 0.06 µg/mL
same,MIC90,Prevotella buccae [9],128 µg/mL
same,Activity,Prevotella intermedia [10],100%
same,Activity,Prevotella bivia,50%
same,Activity,Prevotella buccae [11],50%
same,Activity,Hoylesella oralis,50%
same,MIC,Fusobacterium varium,0.06 µg/mL
same,MIC50,[12],0.125 µg/mL
same,MIC90,[12],64 µg/mL
same,MIC50,Parvimonas micra [13],0.125 µg/mL
same,MIC90,Parvimonas micra [13],64 µg/mL
same,Activity,[14],77%
same,Activity,Parvimonas micra [15],23%
same,MIC50,Anaerococcus prevotii [16],2 µg/mL
same,MIC90,Anaerococcus prevotii [16],128 µg/mL
same,Activity,Anaerococcus prevotii [17],40%
same,MIC50,[18],0.125 µg/mL
same,MIC90,[18],32 µg/mL
same,MIC50,Finegoldia magna,0.25 µg/mL
same,MIC90,Finegoldia magna,64 µg/mL
same,MIC50,Clostridium perfringens [19],2 µg/mL
same,MIC90,Clostridium perfringens [19],4 µg/mL
same,Activity,Clostridium perfringens [20],80%
same,MIC50,Clostridioides difficile [21],64 µg/mL
same,MIC90,Clostridioides difficile [21],128 µg/mL
same,Activity,Clostridioides difficile [22],83%
same,Activity,Schaalia odontolytica,15%
same,MIC,Actinomyces israelii [23],0.06 µg/mL
same,MIC50,Actinomyces israelii [23],0.06 µg/mL
same,MIC90,Actinomyces israelii [23],> 128 µg/mL
same,Activity,Actinomyces israelii [24],85%
same,Activity,Actinomyces israelii [25],15%
same,Activity,Schaalia meyeri [26],85%
same,Activity,Schaalia meyeri [27],15%
same,Activity,Actinomyces naeslundii,85%
same,Activity,[28],85%
same,Activity,[29],8%
same,MIC,Bifidobacterium sp. [30],0.06 µg/mL
same,MIC50,Bifidobacterium sp. [30],0.06 µg/mL
same,MIC90,Bifidobacterium sp. [30],> 128 µg/mL
same,Activity,Bifidobacterium sp. [31],85%
same,Activity,Bifidobacterium sp. [32],15%
same,MIC,Eggerthella lenta [33],0.06 µg/mL
same,MIC50,Eggerthella lenta [33],0.06 µg/mL
same,MIC90,Eggerthella lenta [33],> 128 µg/mL
same,Activity,Eggerthella lenta [34],85%
same,MIC,Eubacterium sp. [35],0.06 µg/mL
same,MIC50,Eubacterium sp. [35],0.06 µg/mL
same,MIC90,Eubacterium sp. [35],> 128 µg/mL
same,Activity,Eubacterium sp. [36],15%
